Experiments:
Genome polyprotein = Genome polyprotein (dengue virus type 2, UniProt P12823); test: Inhibition of Dengue virus serotype 2 NS2B-NS3 protease by homogeneous fluorimetric assay
[1] = biological target: Prothrombin (Homo sapiens) (UniProt P00734); test: Inhibition of thrombin (unknown origin) at 25 uM by homogeneous fluorimetric assay
[2] = biological target: Genome polyprotein (dengue virus type 2) (UniProt P12823); test: Inhibition of Dengue virus serotype 2 NS2B-NS3 protease at 50 uM by homogeneous fluorimetric assay
[3] = biological target: Genome polyprotein (West Nile virus) (UniProt P06935); test: Inhibition of West Nile virus […] NS2B-NS3 protease at 50 uM by homogeneous fluorimetric assay
Summary of the method: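 WNV NS2B-NS3 protease percent inhibition, homogeneous fluorimetric assay: enzyme 150 nM, inhibitor 50 μM, substrate 50 μM (Km = 212 μM); triplicate, SD below 10%.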

[4] = biological target: Genome polyprotein (dengue virus type 2) (UniProt P12823); test: Competitive inhibition of Dengue virus serotype 2 NS2B-NS3 protease by aprotinin competition fluorescence assay
Summary of the method: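 Active-site binding checked by aprotinin competition: fluorescence decrease followed with increasing inhibitor concentration, then aprotinin added to test recovery of fluorescence.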

Genome polyprotein (West Nile virus), sequence (P06935 whole entry): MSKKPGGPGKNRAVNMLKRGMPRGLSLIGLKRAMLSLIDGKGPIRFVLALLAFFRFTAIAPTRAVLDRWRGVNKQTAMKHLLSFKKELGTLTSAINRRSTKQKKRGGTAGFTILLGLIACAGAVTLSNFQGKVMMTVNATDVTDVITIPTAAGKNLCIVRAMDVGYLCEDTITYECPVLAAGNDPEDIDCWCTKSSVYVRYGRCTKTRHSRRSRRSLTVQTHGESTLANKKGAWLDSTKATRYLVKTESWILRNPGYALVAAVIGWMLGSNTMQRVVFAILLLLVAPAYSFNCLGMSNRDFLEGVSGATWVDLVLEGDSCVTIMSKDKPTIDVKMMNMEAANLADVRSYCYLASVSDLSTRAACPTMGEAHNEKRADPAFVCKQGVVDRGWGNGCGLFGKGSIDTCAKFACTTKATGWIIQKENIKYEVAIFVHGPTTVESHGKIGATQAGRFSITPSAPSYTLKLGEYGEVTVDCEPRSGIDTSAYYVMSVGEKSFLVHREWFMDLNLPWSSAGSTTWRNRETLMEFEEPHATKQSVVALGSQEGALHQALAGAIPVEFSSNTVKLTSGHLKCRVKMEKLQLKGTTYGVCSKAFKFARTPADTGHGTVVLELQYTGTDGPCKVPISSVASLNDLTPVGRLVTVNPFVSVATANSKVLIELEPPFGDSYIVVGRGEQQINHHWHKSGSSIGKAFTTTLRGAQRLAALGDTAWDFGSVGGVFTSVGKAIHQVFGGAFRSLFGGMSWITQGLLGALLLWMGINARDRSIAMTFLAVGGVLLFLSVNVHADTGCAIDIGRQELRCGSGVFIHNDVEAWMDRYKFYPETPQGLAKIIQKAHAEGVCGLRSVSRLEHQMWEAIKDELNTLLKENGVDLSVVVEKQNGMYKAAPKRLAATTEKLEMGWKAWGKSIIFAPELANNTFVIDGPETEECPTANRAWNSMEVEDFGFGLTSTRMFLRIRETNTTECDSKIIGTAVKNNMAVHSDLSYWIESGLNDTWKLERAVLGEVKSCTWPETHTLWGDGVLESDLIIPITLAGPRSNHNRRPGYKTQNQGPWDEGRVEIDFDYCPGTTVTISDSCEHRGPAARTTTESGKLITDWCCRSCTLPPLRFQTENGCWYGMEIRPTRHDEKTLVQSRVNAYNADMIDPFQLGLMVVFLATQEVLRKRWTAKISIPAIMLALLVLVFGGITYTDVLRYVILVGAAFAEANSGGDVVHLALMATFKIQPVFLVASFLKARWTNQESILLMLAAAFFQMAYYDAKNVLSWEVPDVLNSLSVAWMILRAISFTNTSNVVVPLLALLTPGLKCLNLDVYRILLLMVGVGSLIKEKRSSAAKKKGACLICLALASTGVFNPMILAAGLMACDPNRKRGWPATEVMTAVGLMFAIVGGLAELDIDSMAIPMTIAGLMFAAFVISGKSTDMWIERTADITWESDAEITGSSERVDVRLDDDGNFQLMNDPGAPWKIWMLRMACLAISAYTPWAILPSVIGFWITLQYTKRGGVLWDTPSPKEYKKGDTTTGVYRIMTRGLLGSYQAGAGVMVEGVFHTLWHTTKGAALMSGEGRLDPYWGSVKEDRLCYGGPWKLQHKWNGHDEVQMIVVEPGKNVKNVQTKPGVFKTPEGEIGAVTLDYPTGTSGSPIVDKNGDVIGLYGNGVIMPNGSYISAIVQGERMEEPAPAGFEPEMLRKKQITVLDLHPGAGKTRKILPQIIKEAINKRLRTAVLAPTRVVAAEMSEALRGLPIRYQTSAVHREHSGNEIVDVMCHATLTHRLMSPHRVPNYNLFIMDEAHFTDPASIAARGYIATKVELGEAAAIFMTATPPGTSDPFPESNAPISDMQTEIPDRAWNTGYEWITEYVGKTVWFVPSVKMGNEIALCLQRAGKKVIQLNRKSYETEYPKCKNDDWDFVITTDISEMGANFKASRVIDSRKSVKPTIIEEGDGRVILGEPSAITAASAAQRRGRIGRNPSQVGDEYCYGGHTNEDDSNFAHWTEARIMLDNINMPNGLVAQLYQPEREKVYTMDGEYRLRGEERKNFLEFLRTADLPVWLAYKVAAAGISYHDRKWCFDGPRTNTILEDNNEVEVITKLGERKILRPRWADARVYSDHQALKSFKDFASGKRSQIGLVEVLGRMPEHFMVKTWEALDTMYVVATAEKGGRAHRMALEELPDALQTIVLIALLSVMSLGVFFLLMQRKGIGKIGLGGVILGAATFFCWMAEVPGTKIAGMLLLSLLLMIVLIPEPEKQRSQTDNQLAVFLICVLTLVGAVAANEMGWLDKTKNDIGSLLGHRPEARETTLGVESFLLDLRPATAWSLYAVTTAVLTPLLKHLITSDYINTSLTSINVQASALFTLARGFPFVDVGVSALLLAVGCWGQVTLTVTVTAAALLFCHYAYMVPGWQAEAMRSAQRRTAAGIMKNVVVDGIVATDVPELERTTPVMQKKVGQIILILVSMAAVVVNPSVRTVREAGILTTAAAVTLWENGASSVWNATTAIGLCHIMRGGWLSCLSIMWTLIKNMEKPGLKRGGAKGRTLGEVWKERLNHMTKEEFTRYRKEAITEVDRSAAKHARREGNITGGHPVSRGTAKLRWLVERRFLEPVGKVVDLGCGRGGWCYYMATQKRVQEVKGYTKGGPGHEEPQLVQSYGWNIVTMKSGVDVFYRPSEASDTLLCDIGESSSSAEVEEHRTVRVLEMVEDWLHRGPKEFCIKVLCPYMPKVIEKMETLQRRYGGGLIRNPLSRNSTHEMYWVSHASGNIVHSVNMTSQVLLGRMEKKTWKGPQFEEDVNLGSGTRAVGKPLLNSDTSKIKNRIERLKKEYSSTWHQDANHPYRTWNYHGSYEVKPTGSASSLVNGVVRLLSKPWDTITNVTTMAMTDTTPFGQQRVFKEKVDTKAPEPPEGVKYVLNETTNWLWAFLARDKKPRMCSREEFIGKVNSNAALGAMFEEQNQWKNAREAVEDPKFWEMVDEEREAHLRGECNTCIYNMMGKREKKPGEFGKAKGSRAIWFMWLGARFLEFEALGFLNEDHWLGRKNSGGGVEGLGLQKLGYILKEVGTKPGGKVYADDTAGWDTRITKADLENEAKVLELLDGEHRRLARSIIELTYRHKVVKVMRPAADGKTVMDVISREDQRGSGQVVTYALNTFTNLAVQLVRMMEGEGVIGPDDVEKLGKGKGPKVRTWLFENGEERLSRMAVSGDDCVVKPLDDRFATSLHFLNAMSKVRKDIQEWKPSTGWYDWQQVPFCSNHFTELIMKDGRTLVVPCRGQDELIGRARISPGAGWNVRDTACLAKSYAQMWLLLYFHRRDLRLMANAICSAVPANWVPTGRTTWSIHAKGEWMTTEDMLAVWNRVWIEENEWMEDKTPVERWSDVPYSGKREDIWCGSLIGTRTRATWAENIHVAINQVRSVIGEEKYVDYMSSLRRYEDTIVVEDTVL

- IC50 (Genome polyprotein): 0.6 µM
- inhibition [1]: 9.2%
- inhibition [2]: 99.6%
- inhibition [3]: 98.4%
- inhibition [4]: Dose-dependent effect
SMILES: N=C(N)NCCC[C@H](NC(=O)c1ccc(/C=C2\SC(=O)N(C3CCCC3)C2=O)cc1)C(=O)N[C@@H](CCCCN)C(=O)N[C@H](C(N)=O)c1ccccc1
